Assay [1] addresses Glutamate receptor ionotropic AMPA (Homo sapiens, UniProt P42261+P42262+P42263+P48058). Description: Binding affinity against Ionotropic glutamate receptor AMPA using [3H]AMPA as a radioligand. It is filed as protein-complex assay.
Assay [2] is filed under the species Rattus norvegicus. Briefly: Inhibitory activity against compound induced depolarization of Kainic acid receptor in rat cortical slice preparation. It is filed as functional. A digest of the protocol:
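Cortical slice depolarizations evoked by 10 μM kainic acid. Test compound at concentrations up to 100 μM; the value is the IC50 for inhibition.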

For assay [3], the species on record is Rattus norvegicus. Description: Inhibitory activity against compound induced depolarization of AMPA receptor in rat cortical slice preparation. It is filed as functional. A digest of the protocol: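 Cortical slice preparation. Depolarizations evoked by 40 μM AMPA or 40 μM quisqualic acid (QUIS); the value is the IC50 for inhibition of the agonist response.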

For a further assay, the target named is Glutamate NMDA receptor. Description: Binding affinity against NMDA receptor using [3H]-CGS- 19755 as a radioligand in rat. A digest of the protocol:
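Displacement of the selective NMDA-site radioligand [3H]CGS 19755. Run in triplicate unless otherwise indicated; IC50 reported.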

The species entered for assay [4] is Rattus norvegicus. Description: Inhibitory activity against compound induced depolarization of NMDA receptor in rat cortical slice preparation. In kind it is functional. A digest of the protocol: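 Cortical slice preparation. Depolarizations evoked by 40 μM NMDA; the value is the IC50 for inhibition of the NMDA response.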
Assay [5] is described as follows: Compound was evaluated for high binding affinity towards glycine site on the NMDA receptor. Set-up: species or system Rattus norvegicus.
Assay [6] is filed under the species Rattus norvegicus. Description: Compound was evaluated against compound induced depolarization of NMDA receptor in rat cortical slice preparation. It is filed as functional. A digest of the protocol: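 Cortical slice preparation in which depolarization was induced by 40 μM NMDA. Antagonism was measured as inhibition of this depolarization, and […].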

Assay [7] deals with Glutamate receptor ionotropic kainate. Briefly: Binding affinity against Ionotropic glutamate receptor kainate using [3H]-Kainic acid as a radioligand. In kind it is protein-complex assay. A digest of the protocol: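 Displacement of [3H]kainic acid from kainate receptor sites. Run in triplicate unless otherwise indicated; IC50 reported.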
Assay [8] is described as follows: Binding affinity towards glycine site on the NMDA receptor was determined. Set-up: species or system Rattus norvegicus.
For assay [9], the species on record is Xenopus sp. Briefly: Compound was evaluated for blocking of depolarization induced by 30 uM NMDA in xenopus oocytes injected with rat brain m-RNA.
For assay [10], the species on record is Xenopus sp. Description: Compound was evaluated for blocking of depolarization induced by 30 uM AMPA in xenopus oocytes injected with rat brain m-RNA. It is filed as functional, frog.

Structures are written as SMILES. Values joined by “and” are separate entries in the source; they are usually repeats but may differ in a detail not shown here. Identical values can stand only once. Some results are limits rather than exact numbers.

For `O=C(O)[C@H]1CC[C@H]2CN[C@H](C(=O)O)C[C@H]2C1` (racemic), the IC50 (in assay [1]; in the assay listed under Rattus norvegicus [2]; in the assay filed under Rattus norvegicus [3] (Rattus norvegicus); at Glutamate NMDA receptor; in the assay listed under Rattus norvegicus [4] (Rattus norvegicus)) was greater than 100 µM each time.

`O=C1Nc2cc(Cl)ccc2CC1[N+](=O)[O-]` (centres undefined): the IC50 (in general, the concentration that gives 50% inhibition) in [5] is 410 nM. Moreover, in the assay listed under Rattus norvegicus [6], the KbS is 6.7 µM and 9.2 µM.

With `O=C(O)[C@@H]1C[C@H]2C[C@@H](c3nnn[nH]3)CC[C@H]2CN1` (racemic), the 50% inhibitory concentration (IC50) was 12.8 µM in assay [1]; greater than 100 µM in the assay filed under Rattus norvegicus [2]; 31.8 µM in assay [7]; 40.9 µM in the assay filed under Rattus norvegicus [3]; 1.6 µM at Glutamate NMDA receptor; 7.5 µM in the assay filed under Rattus norvegicus [4].

In the case of `O=[N+]([O-])c1cc2nc(O)c(O)nc2cc1[N+](=O)[O-]` [DNQX], the Ki (usually the dissociation constant of the complex between target and ligand, obtained from inhibition or displacement) in assay [1] came out at 360 nM; in [8], 390 nM.

In the case of `O=C(O)[C@@H]1C[C@H]2C[C@H](c3nnn[nH]3)CC[C@H]2CN1` (racemic), the concentration for half-maximal inhibition (IC50) in [1] was greater than 100 µM; in [7], greater than 100 µM; in the assay listed under Rattus norvegicus [3] (Rattus norvegicus), greater than 100 µM; on Glutamate NMDA receptor, 38.4 µM; in the assay listed under Rattus norvegicus [4] (Rattus norvegicus), 65 µM.

For the compound `O=C(O)[C@@H]1C[C@H]2C[C@@H](c3nnn[nH]3)CC[C@H]2CN1` (stereo in doubt; (+)-6), the IC50 (in [1]; in assay [7]; in the assay listed under Rattus norvegicus [3]; on Glutamate NMDA receptor; in the assay filed under Rattus norvegicus [4]) was greater than 100 µM throughout.

`O=C(O)[C@@H]1C[C@H]2C[C@@H](CCc3nn[nH]n3)CC[C@H]2CN1` (racemic) [TEZAMPANEL ANHYDROUS]: the IC50 in the assay filed under Rattus norvegicus [2] came out at 31.7 µM; in assay [7] it was 247 µM; in the assay listed under Rattus norvegicus [3] (Rattus norvegicus), 6 µM; at Glutamate NMDA receptor, 26.4 µM; in the assay listed under Rattus norvegicus [4] (Rattus norvegicus) it was 61.3 µM.

Regarding `O=[N+]([O-])c1ccc2cc(NS(=O)(=O)C(F)(F)F)c(O)nc2c1`, the Ki in assay [1] is 600 nM; in the assay filed under Xenopus sp. [9], 620 nM; in the assay filed under Xenopus sp. [10] it was 370 nM.

For the compound `O=C(O)[C@@H]1C[C@H]2C[C@@H](Cc3nnn[nH]3)CC[C@H]2CN1` (racemic), the 50% inhibitory concentration (IC50) in assay [1] is 84.5 µM; in the assay filed under Rattus norvegicus [2], greater than 100 µM; in assay [7] it was greater than 100 µM; in the assay listed under Rattus norvegicus [3] (Rattus norvegicus) it was greater than 100 µM; on Glutamate NMDA receptor, 0.82 µM; in the assay filed under Rattus norvegicus [4] (Rattus norvegicus), 1.4 µM.

For the compound `O=C(O)[C@@H]1C[C@H]2C[C@@H](c3nnn[nH]3)CC[C@H]2CN1` (stereo in doubt; (-)-6), the IC50 in assay [1] came out at 5.7 µM; in [7] it was 21 µM; in the assay filed under Rattus norvegicus [3], 13.2 µM; on Glutamate NMDA receptor, 1 µM; in the assay filed under Rattus norvegicus [4], 4.1 µM.

The record behind these values is ChEMBL document CHEMBL1128208, “(3SR,4aRS,6SR,8aRS)-6-(1H-tetrazol-5-yl)decahydroisoquinoline-3-carboxylic acid, a novel, competitive, systemically active NMDA and AMPA receptor antagonist” (J Med Chem, 1995).
